# Results reported in ChEMBL document CHEMBL1135420, “Mode of action of 4-hydroxyphenylpyruvate dioxygenase inhibition by triketone-type inhibitors” (J Med Chem, 2002).
# pIC50: −log10 of the molar value.
# Target: 4-hydroxyphenylpyruvate dioxygenase (Sus scrofa, UniProt Q02110)
# Assay: Inhibition of pig liver 4-Hydroxyphenylpyruvate dioxygenase (4-HPPD) enzyme
# Procedure, shortened: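 Spectrophotometric enol borate assay. Mixture: potassium phosphate/borate buffer (0.42 M H₃BO₃ brought to pH 6.2 with 0.17 M Na₃PO₄), 4-hydroxyphenylpyruvic acid (1.8 mM stock), reduced dichlorophenolindophenol with glutathione, and phenylpyruvate tautomerase. Equilibrated about 15 min at 308 nm, then enzyme added with varying inhibitor concentrations. Absorbance decrease at 308 nm followed for 15 min. IC50 from fit to v_i = v₀/(1+[I]/IC50).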
# Sequence of 4-hydroxyphenylpyruvate dioxygenase (Q02110 whole entry): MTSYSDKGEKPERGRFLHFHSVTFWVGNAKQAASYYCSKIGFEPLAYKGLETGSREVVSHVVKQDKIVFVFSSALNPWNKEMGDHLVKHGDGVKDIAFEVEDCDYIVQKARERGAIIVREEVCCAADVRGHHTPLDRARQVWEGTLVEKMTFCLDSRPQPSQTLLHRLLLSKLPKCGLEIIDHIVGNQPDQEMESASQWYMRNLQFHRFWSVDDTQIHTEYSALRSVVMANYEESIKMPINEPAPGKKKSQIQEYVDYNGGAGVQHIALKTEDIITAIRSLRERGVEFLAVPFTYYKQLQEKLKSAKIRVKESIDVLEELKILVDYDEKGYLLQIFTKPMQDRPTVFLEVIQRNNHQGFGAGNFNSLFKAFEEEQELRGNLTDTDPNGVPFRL
row,pIC50,SMILES
1,3.60,O=C1CCCC(=O)N1Cc1ccccc1[N+](=O)[O-]
2,3.90,O=C1CCCC(O)=C1Cc1ccccc1[N+](=O)[O-]
3,4.28,COC1=C(C(=O)c2ccccc2[N+](=O)[O-])C(=O)CCC1
4,4.30,O=C1CCCC(=O)C1=C(NO)c1ccccc1[N+](=O)[O-]
5,4.19,O=C1CCCC(Cl)=C1C(=O)c1ccccc1[N+](=O)[O-]
6,6.15,O=C1CCCC/C1=C(/O)c1ccccc1[N+](=O)[O-]
7,6.80,O=C1CCCC(=O)C1=C(O)c1ccccc1[N+](=O)[O-]
8,4.22,O=C1CCCC(=O)N1C(=O)c1ccccc1[N+](=O)[O-]
9,6.28,O=C1CCC=C(Cl)/C1=C(/O)c1ccccc1[N+](=O)[O-]
